Most compounds without a hit are left out; they make up all but 5.9% or so of the library.
T cruzi growth-1: inhibitors of T. cruzi proliferation; T. cruzi beta-gal in NIH3T3, GalScreen luminescence, 90 h; inhibition, % at 8.34 µM; 77,000 tested, 5.9% active; AID 624255;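 active means mean inhibition above about 93%, with at least 55% of replicates each passing it, limit read from the data, passing the limit was not always enough; inconclusive means only one of those two conditions holds; inactive means neither condition holds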
KDM4C inh: inhibitors of human demethylase GASC-1 KDM4C | Q9H3R0 | GST-KDM4C 2-372, H3K9me3 peptide, LANCE TR-FRET | inhibition, % at 12.5 µM | 96,000 tested, 0.15% active | AID 720574;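 active means mean replicate inhibition above about 25%, with at least 55% of replicates also reaching it, limit read from the data, passing the limit was not always enough; inconclusive means only one of those two conditions met; inactive means neither condition met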
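reagent = H3K9me3 peptide substrate, Fe(II), 2-oxoglutarate | system = GST-tagged GASC-1 (JMJD2C) catalytic fragment, aa 2-372 | amount = enzyme final amount 10 nM | read-out = Fall in 671/618 emission ratio as inhibition | medium = HEPES buffer, pH 7.5, plus ascorbate | schedule = 30 min reaction, 60 min detection, RT | measured by = LANCE TR-FRET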
Pf Dd2 inh: inhibitors of Plasmodium falciparum Dd2 growth; P. falciparum Dd2 growth, SYBR Green, 72 h; hits give low values; activity change, % at 10 µM; 94,000 tested, 2.3% active; AID 1159554; in the data active means activity change below about -80%; inconclusive means no clear call, values can overlap the other calls
IDH1 R132H inh: inhibitors of human IDH1 R132H. O75874. IDH1 R132H reductase, diaphorase/resazurin fluorescence, 60 min. inhibition, % at 10 µM. 70,000 tested, 0.18% active; in the data active means inhibition above about 34%; inconclusive means no clear call, values can overlap the other calls; inactive means below about 11%;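 further: 0% = DMSO and 100% = no enzyme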
Target sequence (O75874 whole entry R132H): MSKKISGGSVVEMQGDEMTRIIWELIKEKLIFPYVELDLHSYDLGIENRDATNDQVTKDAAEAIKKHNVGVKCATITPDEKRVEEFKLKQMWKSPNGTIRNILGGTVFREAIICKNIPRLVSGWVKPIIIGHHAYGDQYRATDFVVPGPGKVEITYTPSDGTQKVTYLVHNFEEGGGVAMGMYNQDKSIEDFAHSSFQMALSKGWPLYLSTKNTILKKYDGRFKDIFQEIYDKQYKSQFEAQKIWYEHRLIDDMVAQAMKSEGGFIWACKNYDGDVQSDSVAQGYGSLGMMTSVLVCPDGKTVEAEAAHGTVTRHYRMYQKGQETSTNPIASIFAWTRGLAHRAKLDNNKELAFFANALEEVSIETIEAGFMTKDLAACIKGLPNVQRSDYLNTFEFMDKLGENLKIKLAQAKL
T cruzi growth-2: Trypanosoma cruzi proliferation inhibition | shares compounds with T cruzi growth-1 | T. cruzi beta-gal in NIH3T3, GalScreen luminescence, 90 h | AID 651739 | 5,600 tested, 72% active | inhibition, % at 8.35 µM;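 active means mean replicate inhibition above about 95% and at least 55% of replicates individually reaching it, limit read from the data; inconclusive means only one of the two criteria is met; inactive means neither criterion is met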
T cruzi growth-3: Trypanosoma cruzi proliferation inhibition; shares compounds with T cruzi growth-1; T. cruzi beta-gal in NIH3T3, GalScreen luminescence, 90 h; inhibition, % at 2.09 µM; 5,600 tested, 21% active; AID 651740;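 active means mean inhibition above about 95%, with at least 55% of replicates also reaching it, limit read from the data; inconclusive means meets just one of the two conditions; inactive means meets neither condition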;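 further: plate controls were neutral control median for no effect and positive control median for full effect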
NIH3T3 tox: NIH/3T3 (mouse) viability loss; shares compounds with T cruzi growth-1; NIH/3T3 viability, CellTiter-Glo ATP luminescence, 90 h; cytotoxicity (signal decrease), % at 8.35 µM; 5,600 tested, 14% active;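 active means mean signal decrease across replicates above about 35% based on untreated-well scatter, with enough replicates individually passing, limit read from the data; inconclusive means no rule stated though some were filed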;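 further: 0% = median of neutral control wells and 100% = median of positive control wells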
NIH3T3 tox 2: NIH/3T3 (mouse) viability loss; shares compounds with T cruzi growth-1; NIH/3T3 viability, CellTiter-Glo ATP luminescence, 90 h; inhibition, % at 24.9 µM; 5,600 tested, 56% active; AID 651744;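 active means mean loss of cell viability signal at or above a set limit, and enough replicates individually reaching it; inconclusive means meets only the mean limit or only the replicate share; inactive means meets neither condition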;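 further: 0% = median of neutral control wells and 100% = median of positive control wells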
* hit, by the source's call; ? = inconclusive; / = no result shown.

SMILES	T cruzi growth-1	KDM4C inh	Pf Dd2 inh	IDH1 R132H inh	T cruzi growth-2	T cruzi growth-3	NIH3T3 tox	NIH3T3 tox 2
COc1cccc(NC(=O)N(C)C[C@H]2Oc3cc(C#Cc4ccc(F)cc4)ccc3S(=O)(=O)N([C@H](C)CO)C[C@@H]2C)c1	94*	-2	-67	/	102*	81	-10	5
CCc1csc(N2[C@@H](C#N)[C@H](c3ccc(C#Cc4ccc(F)cc4)cc3)[C@@H]2CO)n1	106*	-5	-52	/	97*	110*	-29	21
COc1ccc(S(=O)(=O)N(C)C[C@@H]2OCCCC[C@@H](C)Oc3ccc(NC(=O)Nc4ccccc4)cc3C(=O)N([C@H](C)CO)C[C@H]2C)cc1	104*	-4	-79	-1	104*	62	-17	17
O=C(CN1CCOCC1)N1CCCCN2[C@@H](CO)[C@@H](c3ccc(/C=C/c4ccccc4)cc3)[C@@H]2C1	105*	-2	-10	/	105*	69	24	105*
COC(=O)C1c2c(oc3cc(CO)cc(O)c3c2=O)C=CC1O (stereo unspecified)	/	/	/	2	/	/	/	/
CN1c2ccc(Br)cc2[C@@H]2[C@@H](CCN2S(=O)(=O)c2ccc(F)cc2)[C@H]1CO	47	0	26	/	/	/	/	/
CC(=O)N1CCCCN2[C@H](CO)[C@@H](c3ccc(-c4ccc(C)cc4)cc3)[C@H]2C1	106*	-1	37	/	3	-15	21	74*
CC(Sc1nc(-c2ccccc2)cc(-c2ccccc2)n1)C(=O)Nc1ccccc1 (stereo unspecified)	/	/	/	0	/	/	/	/
CCCC#Cc1ccc([C@H]2[C@H](C#N)N(S(=O)(=O)c3cccc(F)c3)[C@H]2CO)cc1	98*	0	-35	/	103*	105*	7	59*
C[C@H]1CN([C@@H](C)CO)S(=O)(=O)c2ccc(C#CCN(C)C)cc2O[C@H]1CN(C)CC1CC1	110*	3	-39	-1	?	43	15	12
N#Cc1ccc(-c2ccc([C@H]3[C@@H](CO)N4CCCCN(C(=O)Nc5ccc(F)cc5)C[C@H]34)cc2)cc1	98*	-1	-49	/	105*	105*	32	104*
C[C@@H]1CCCCO[C@H](CN(C)S(=O)(=O)c2cccs2)[C@@H](C)CN([C@H](C)CO)C(=O)c2cc(NS(=O)(=O)c3ccc(Cl)cc3)ccc2O1	66	1	-12	0	/	/	/	/
COc1ccc(NC(=O)N(C)C[C@H]2Oc3cc(-c4ccncc4)ccc3S(=O)(=O)N([C@H](C)CO)C[C@@H]2C)cc1	63	5	-17	1	/	/	/	/
Cc1ccccc1S(=O)(=O)N1CC[C@@H]2[C@H](CO)Nc3ccc(-c4cccc(C#N)c4)cc3[C@@H]21	17	-1	-5	/	/	/	/	/
O=C1C(=O)N(CCCn2ccnc2)C(c2cccc(Br)c2)C1C(=O)c1ccco1 (stereo unspecified)	/	/	/	3	/	/	/	/
COc1ccc(NC(=O)Nc2ccc3c(c2)C(=O)N([C@@H](C)CO)C[C@@H](C)[C@H](CN(C)C(=O)Nc2ccc(C(F)(F)F)cc2)OCCCC[C@H](C)O3)cc1	?	1	-11	/	103*	100*	4	19
Cc1cccc(-c2ccc([C@H]3[C@@H](CO)N4CCCCN(Cc5cccnc5)C[C@H]34)cc2)c1	99*	-1	-55	/	97*	70	45*	105*
COC(=O)c1c(NC(=S)N2CCN(Cc3c(C)nn(C)c3C)CC2)sc2c1CCC(C)C2 (stereo unspecified)	/	/	/	0	/	/	/	/
COc1ccccc1CNC(=O)C[C@@H]1C[C@@H]2c3cc(NC(=O)Cc4ccncc4)ccc3O[C@@H]2[C@H](CO)O1	-45	-1	-47	0	/	/	/	/
CN(C)c1ccc2c(c1)[C@H]1C[C@H](CC(=O)NCc3ccc(Oc4ccccc4)cc3)O[C@@H](CO)[C@H]1O2	132*	0	-39	-2	107*	105*	-3	?
COc1ccc(NC(=O)Cn2cnc3sc4c(c3c2=O)CCC(C)C4)cc1 (stereo unspecified)	/	/	/	0	/	/	/	/
CCCN(C)C[C@@H]1OCCCC[C@H](C)Oc2ccc(NC(=O)Nc3ccc(F)cc3)cc2C(=O)N([C@@H](C)CO)C[C@@H]1C	95*	-1	-63	/	99*	83	10	16
CC(=O)Nc1ccccc1NC(=O)COc1cc(Cl)c(Cl)cc1Cl	/	/	/	0	/	/	/	/
CN1c2ccc(-c3ccccc3F)cc2[C@@H]2[C@@H](CCN2S(=O)(=O)c2ccc(F)cc2)[C@@H]1CO	?	-1	2	/	96*	?	45*	46*
CCC(=O)N1CC2(C1)CN(S(=O)(=O)c1ccccc1)[C@H](CO)c1[nH]c3cc(OC)ccc3c12	/	3	-17	/	/	/	/	/
C[C@@H]1CN([C@@H](C)CO)C(=O)c2c(c3ccccc3n2C)-c2ccccc2CO[C@@H]1CN(C)S(=O)(=O)c1ccc(Cl)cc1	100*	0	-87*	0	98*	102*	3	66*
COCC(=O)N1CCCCN2[C@H](CO)[C@H](c3ccc(-c4ccc(OC)cc4)cc3)[C@@H]2C1	103*	1	13	/	76	11	22	32*

Screens (PubChem BioAssay)
